Data published in ChEMBL document CHEMBL4765235, “Discovery of N-[Bis(4-methoxyphenyl)methyl]-4-hydroxy-2-(pyridazin-3-yl)pyrimidine-5-carboxamide (MK-8617), an Orally Active Pan-Inhibitor of Hypoxia-Inducible Factor Prolyl Hydroxylase 1-3 (HIF PHD1-3) for the Treatment of Anemia” (J Med Chem, 2016).
The source made the active and inactive calls. The calls are words filed in the database; no cut-off is given here.

Tests used:
[1] = Oral bioavailability in rhesus monkey at 1 mg/kg; assay type: ADME, organism-based, Macaca mulatta; conditions: in vivo
How it was run: (§1)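 Dog and rhesus monkey dosed 1 mg/kg po and 0.5 mg/kg iv. The iv vehicle was PEG200:12%HPCD:water (30:12:58 v/v/v); the po vehicle was Imwitor:Tween (1:1 w/w). Clearance was measured in plasma. Protein binding was measured in 100% serum.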

Cytochrome P450 3A4 = Cytochrome P450 3A4 (Homo sapiens, UniProt P08684); assay: Inhibition of CYP3A4 (unknown origin); assay type: ADME
Cytochrome P450 3A4, sequence (P08684 whole entry): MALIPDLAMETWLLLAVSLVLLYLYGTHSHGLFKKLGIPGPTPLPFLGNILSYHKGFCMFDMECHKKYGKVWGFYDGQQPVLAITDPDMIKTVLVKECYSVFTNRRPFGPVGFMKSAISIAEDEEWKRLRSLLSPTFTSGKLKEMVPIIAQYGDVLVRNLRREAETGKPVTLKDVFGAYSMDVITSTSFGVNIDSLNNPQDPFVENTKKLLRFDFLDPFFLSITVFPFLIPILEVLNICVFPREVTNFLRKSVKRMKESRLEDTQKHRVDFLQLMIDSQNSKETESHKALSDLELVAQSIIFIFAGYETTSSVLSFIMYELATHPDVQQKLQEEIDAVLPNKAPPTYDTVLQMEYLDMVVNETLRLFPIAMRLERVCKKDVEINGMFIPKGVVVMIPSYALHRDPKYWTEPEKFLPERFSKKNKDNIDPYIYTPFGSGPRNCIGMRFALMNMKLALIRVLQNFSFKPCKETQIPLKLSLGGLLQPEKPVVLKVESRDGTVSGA

[2] = target: Voltage-gated inwardly rectifying potassium channel KCNH2 (Homo sapiens, UniProt Q12809); assay: Inhibition of human ERG
Voltage-gated inwardly rectifying potassium channel KCNH2, sequence (Q12809 whole entry): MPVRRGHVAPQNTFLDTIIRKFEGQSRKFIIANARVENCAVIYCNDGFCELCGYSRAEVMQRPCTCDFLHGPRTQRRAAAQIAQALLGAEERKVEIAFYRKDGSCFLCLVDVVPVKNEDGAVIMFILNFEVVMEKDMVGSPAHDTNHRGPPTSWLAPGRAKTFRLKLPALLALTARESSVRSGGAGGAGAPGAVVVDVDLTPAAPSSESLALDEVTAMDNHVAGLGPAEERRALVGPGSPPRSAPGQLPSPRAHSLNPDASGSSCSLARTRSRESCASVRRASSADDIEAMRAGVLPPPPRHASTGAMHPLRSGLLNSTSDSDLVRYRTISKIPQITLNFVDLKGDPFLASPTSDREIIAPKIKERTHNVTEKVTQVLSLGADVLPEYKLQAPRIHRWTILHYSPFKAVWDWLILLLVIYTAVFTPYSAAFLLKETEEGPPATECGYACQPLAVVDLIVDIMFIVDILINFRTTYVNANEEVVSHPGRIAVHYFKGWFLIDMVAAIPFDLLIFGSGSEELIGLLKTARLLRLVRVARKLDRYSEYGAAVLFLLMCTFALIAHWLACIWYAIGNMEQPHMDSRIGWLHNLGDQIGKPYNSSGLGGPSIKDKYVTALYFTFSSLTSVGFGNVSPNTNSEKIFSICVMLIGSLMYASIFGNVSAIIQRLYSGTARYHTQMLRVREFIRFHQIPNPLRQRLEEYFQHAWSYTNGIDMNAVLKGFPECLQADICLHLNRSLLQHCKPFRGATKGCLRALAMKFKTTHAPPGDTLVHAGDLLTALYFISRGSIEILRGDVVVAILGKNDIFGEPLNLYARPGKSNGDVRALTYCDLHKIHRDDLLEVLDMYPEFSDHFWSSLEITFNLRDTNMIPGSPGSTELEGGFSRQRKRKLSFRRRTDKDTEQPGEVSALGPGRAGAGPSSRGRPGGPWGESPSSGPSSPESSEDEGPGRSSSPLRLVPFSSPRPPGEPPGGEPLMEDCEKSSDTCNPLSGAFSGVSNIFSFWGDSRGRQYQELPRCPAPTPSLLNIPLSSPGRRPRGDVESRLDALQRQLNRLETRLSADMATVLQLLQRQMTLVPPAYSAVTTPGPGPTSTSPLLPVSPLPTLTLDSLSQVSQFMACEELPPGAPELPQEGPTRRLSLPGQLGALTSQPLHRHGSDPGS

[3] = Protein binding in dog plasma assessed as unbound fraction at 1 mg/kg, po or 0.5 mg/kg, iv; assay type: ADME, organism-based, Canis lupus familiaris; conditions: read-out: PPB
[4] = In vivo inhibition of HIF-PHD2 in C57BL/6 mouse assessed as serum erythropoietin level at 100 mg/kg, iv measured after 4 hrs; assay type: functional
How it was run: (§2)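 Mouse pharmacodynamic EPO assay (MoPED). Compound dosed iv; serum EPO measured 4 hr after dosing and reported in pg/mL. Minimum effective dose is the lowest dose giving EPO elevation.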

[5] = In vivo inhibition of HIF-PHD2 in C57BL/6 mouse assessed as serum erythropoietin level at 50 mg/kg, iv measured after 4 hrs; assay type: functional; how it was run: as §2
[6] = Drug metabolism in dog liver microsomes assessed as O-demethylated metabolite formation; assay type: ADME, Canis lupus familiaris, Microsome
[7] = Drug metabolism in fasted bile-duct cannulated Sprague-Dawley rat urine assessed as oxidation of parent compound causing metabolite formation at 5 mg/kg, po using [3H]-labeled compound measured after 48 hrs; assay type: ADME, organism-based; conditions: in vivo
Cytochrome P450 2C9 = Cytochrome P450 2C9 (Homo sapiens, UniProt P11712); assay: Inhibition of CYP2C9 (unknown origin); assay type: ADME
Cytochrome P450 2C9, sequence (P11712 whole entry): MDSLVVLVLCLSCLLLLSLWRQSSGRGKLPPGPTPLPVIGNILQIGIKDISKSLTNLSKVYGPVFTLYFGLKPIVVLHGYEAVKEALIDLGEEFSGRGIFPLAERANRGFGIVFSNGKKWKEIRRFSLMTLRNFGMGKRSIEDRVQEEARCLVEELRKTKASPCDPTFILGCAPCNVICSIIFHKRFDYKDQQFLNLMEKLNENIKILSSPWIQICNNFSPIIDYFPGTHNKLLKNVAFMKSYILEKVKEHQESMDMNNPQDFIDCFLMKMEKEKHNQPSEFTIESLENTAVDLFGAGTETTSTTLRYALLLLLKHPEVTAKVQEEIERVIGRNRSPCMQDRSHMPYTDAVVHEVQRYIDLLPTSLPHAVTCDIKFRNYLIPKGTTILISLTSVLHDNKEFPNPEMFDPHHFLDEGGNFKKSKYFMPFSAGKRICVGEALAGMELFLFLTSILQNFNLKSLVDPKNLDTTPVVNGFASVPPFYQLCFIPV

[8] = Drug metabolism in rat liver microsomes assessed as O-demethylated metabolite formation; assay type: ADME, Microsome
[9] = Plasma clearance in rat at 2 mg/kg, po or 1 mg/kg, iv; assay type: ADME, organism-based
[10] = Drug recovery in fasted bile-duct cannulated Sprague-Dawley rat feces at 5 mg/kg, po using [3H]-labeled compound measured after 48 hrs; assay type: ADME, organism-based; conditions: in vivo
[11] = Blood clearance in C57BL/6J mouse at 1 mg/kg, po or 0.5 mg/kg, iv; assay type: ADME, organism-based; conditions: whole blood
How it was run: (§3)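 Single-dose PK at 1 mg/kg po and 0.5 mg/kg iv. Mouse clearance is from blood; dog and rhesus clearance is from plasma. Mouse vehicle, both routes: DMSO:PEG400:water (5:40:55, v/v/v). Dog and monkey iv vehicle: PEG200:12%HPCD:water (30:12:58 v/v/v). Dog and monkey po vehicle: Imwitor:Tween (1:1 w/w).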

Cytochrome P450 1A2 = target: T1, Cytochrome P450 1A2 (Homo sapiens, UniProt P05177); assay: Inhibition of CYP1A2 (unknown origin); assay type: ADME
T1 sequence (P05177 whole entry): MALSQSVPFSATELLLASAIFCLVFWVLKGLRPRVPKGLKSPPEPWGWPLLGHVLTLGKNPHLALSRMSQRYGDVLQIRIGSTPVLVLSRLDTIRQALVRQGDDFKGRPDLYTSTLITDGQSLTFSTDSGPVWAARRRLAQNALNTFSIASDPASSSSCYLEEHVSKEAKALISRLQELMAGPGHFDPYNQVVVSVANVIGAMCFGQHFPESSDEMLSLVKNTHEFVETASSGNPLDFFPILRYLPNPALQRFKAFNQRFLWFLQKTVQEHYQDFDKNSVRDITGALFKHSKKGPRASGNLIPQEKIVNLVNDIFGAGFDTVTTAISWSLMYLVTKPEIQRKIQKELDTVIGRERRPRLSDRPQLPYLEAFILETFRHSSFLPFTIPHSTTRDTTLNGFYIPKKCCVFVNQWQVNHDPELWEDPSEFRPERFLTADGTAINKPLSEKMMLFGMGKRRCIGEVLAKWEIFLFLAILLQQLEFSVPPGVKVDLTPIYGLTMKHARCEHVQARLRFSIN

[12] = Cmax in Sprague-Dawley rat at 5 mg/kg, po administered as single dose measured at 6 hrs; assay type: ADME, organism-based; parameters: route oral, dose 5 mg/kg, time 6 hrs; conditions: in vivo
[13] = Oral bioavailability in dog at 1 mg/kg; assay type: ADME, organism-based, Canis lupus familiaris; conditions: in vivo; how it was run: as §1
[14] = In vivo inhibition of HIF-PHD2 in C57BL/6 mouse assessed as serum erythropoietin level at 1.5 mg/kg, iv measured after 4 hrs; assay type: functional; how it was run: as §2
[15] = Plasma clearance in rhesus monkey at 1 mg/kg, po or 0.5 mg/kg, iv; assay type: ADME, organism-based, Macaca mulatta; how it was run: as §1
[16] = Protein binding in rat plasma assessed as unbound fraction at 2 mg/kg, po or 1 mg/kg, iv; assay type: ADME, organism-based; conditions: read-out: PPB
[17] = Half life in dog at 1 mg/kg, po or 0.5 mg/kg, iv; assay type: ADME, organism-based, Canis lupus familiaris; conditions: in vivo; how it was run: as §3
[18] = Oral bioavailability in C57BL/6J mouse at 1 mg/kg; assay type: ADME, organism-based; conditions: in vivo
How it was run: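 C57BL/6J mice dosed 1 mg/kg po and 0.5 mg/kg iv, both in DMSO:PEG400:water (5:40:55, v/v/v).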

[19] = Plasma clearance in dog at 1 mg/kg, po or 0.5 mg/kg, iv; assay type: ADME, organism-based, Canis lupus familiaris; how it was run: as §1
[20] = Drug recovery in fasted bile-duct cannulated Sprague-Dawley rat bile assessed as metabolically unchanged parent compound at 5 mg/kg, po using [3H]-labeled compound measured after 48 hrs; assay type: ADME, organism-based; conditions: in vivo
[21] = Drug recovery in fasted bile-duct cannulated Sprague-Dawley rat urine at 5 mg/kg, po using [3H]-labeled compound measured after 48 hrs; assay type: ADME, organism-based; conditions: in vivo
Cytochrome P450 2C19 = Cytochrome P450 2C19 (Homo sapiens, UniProt P33261); assay: Inhibition of CYP2C19 (unknown origin); assay type: ADME
Cytochrome P450 2C19, sequence (P33261 whole entry): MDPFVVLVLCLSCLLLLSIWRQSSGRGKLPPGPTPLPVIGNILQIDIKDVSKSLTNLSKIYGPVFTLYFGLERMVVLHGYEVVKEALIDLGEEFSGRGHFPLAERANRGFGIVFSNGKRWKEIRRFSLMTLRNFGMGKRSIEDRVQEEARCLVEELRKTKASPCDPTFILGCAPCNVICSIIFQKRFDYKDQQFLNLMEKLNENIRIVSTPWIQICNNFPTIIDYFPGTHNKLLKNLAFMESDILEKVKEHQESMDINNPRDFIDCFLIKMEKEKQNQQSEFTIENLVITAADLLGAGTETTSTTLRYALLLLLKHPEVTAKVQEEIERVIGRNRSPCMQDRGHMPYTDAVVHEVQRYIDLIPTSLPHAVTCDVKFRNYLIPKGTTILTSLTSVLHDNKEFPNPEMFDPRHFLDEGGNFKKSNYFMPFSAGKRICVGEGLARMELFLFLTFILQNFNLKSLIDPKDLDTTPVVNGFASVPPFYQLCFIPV

[22] = Cmax in Sprague-Dawley rat at 15 mg/kg, po administered as single dose measured at 6 hrs; assay type: ADME, organism-based; parameters: route oral, time 6 hrs, dose 15 mg/kg; conditions: in vivo
[23] = Half life in rat at 2 mg/kg, po or 1 mg/kg, iv; assay type: ADME, organism-based; conditions: in vivo
[24] = Cmax in rhesus monkey at 1 mg/kg, po or 0.5 mg/kg, iv; assay type: ADME, organism-based, Macaca mulatta; parameters: dose 1 mg/kg; conditions: in vivo; how it was run: as §3
[25] = Half life in rhesus monkey at 1 mg/kg, po or 0.5 mg/kg, iv; assay type: ADME, organism-based, Macaca mulatta; conditions: in vivo; how it was run: as §3
Mus musculus = species: Mus musculus; conditions: C57BL/6, dose 5-15 mg/kg, time 2.0 day
[26] = In vivo inhibition of HIF-PHD2 in C57BL/6 mouse assessed as serum erythropoietin level at 5 mg/kg, iv measured after 4 hrs; assay type: functional; how it was run: as §2
[27] = Metabolic stability in dog liver microsomes assessed as metabolic turnover at 10 uM measured after 60 mins in presence of NADPH; assay type: ADME, Canis lupus familiaris, Microsome; conditions: read-out: Drug metabolism
How it was run: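 Tritiated compound incubated with liver microsomes with NADPH added; metabolic turnover monitored.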

[28] = Volume of distribution at steady state in dog at 1 mg/kg, po or 0.5 mg/kg, iv; assay type: ADME, organism-based, Canis lupus familiaris; conditions: in vivo, read-out: Vdss; how it was run: as §1
[29] = Toxicity in Sprague-Dawley rat assessed as change in hemoglobin levels at 1.5 mg/kg, po QD administered for 4 weeks and measured post last dose; assay type: organism-based; conditions: in vivo, 672 h

COc1ccc(C(NC(=O)c2cnc(-c3cccnn3)nc2O)c2ccc(OC)cc2)cc1
bioavailability [1]: 52%
IC50 (Cytochrome P450 3A4): > 60 µM
IC50 [2]: > 30 µM
fraction unbound [3]: 0.01
Activity [4]: 27000 pg/mL
Activity [5]: 18000 pg/mL
Drug metabolism [6]: Metabolite_Detected
Drug metabolism [7]: Metabolite_Detected
IC50 (Cytochrome P450 2C9): > 60 µM
Drug metabolism [8]: Metabolite_Detected
clearance [9]: 0.2 mL/min/kg
Drug recovery [10]: 39%
clearance [11]: 0.13 mL/min/kg
IC50 (Cytochrome P450 1A2): > 60 µM
Cmax [12]: 14 µM
bioavailability [13]: 71%
Activity [14]: 360 pg/mL
clearance [15]: 0.15 mL/min/kg
fraction unbound [16]: 0.006
half-life [17]: 19 h
bioavailability [18]: 6.3%
clearance [19]: 0.07 mL/min/kg
Drug recovery [20]: < 10%
Drug recovery [21]: 26%
IC50 (Cytochrome P450 2C19): > 60 µM
Cmax [22]: 30 µM
half-life [23]: 9.3 h
Cmax [24]: 17 µM
half-life [25]: 10 h
inhibition (Mus musculus): Active
Activity [26]: 6200 pg/mL
metabolised at 1 h, 10 µM [27]: < 10%
Vd [28]: 0.12 L/kg
Activity [29]: 1 g/dL
